According to ChEMBL document CHEMBL1143832, “EDP-420, a bicyclolide (bridged bicyclic macrolide), is active against Mycobacterium avium” (Antimicrob Agents Chemother, 2007):
Values after ≈ are worked out from the molar mass of the structure shown. Active and inactive are the calls of the source. No cut-off for these calls is given here.

How the values were obtained:
Mycobacterium avium [1] = experiment: Antimicrobial activity against macrolide-susceptible Mycobacterium avium by radiometric broth […] method; format: functional
Summary of the method: (§1)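 MAC clinical blood isolates from AIDS patients; 5–10 colonies from 7H11 agar into 7H9 broth, inoculum ~5 × 10^4 CFU/ml by McFarland no. 1. Radiometric (BACTEC) broth […], T100 analysis. Controls: undiluted drug-free, 1:100 and 1:1,000 diluted inoculum, boiled-bacteria vial. Observation ~7 days. MIC range, MIC50 and MIC90 reported (susceptible n = 24; resistant n = 6).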

Mycobacterium avium [2] = experiment: Antimicrobial activity against macrolide-resistant Mycobacterium avium radiometric broth […] method; format: functional; summary of the method: as §1
[3] = test system: Mycobacterium avium complex sp.; experiment: Antimicrobial activity against Mycobacterium avium complex 101 infected C57BL/6 beige mouse spleen assessed as bacterial load at 100 mg/kg once daily 6 days a week for 4 weeks; format: functional
Summary of the method: (§2)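 Female C57BL/6 beige mice, about 20 g, infected intravenously with about 3 × 10^7 MAC 101. Baseline mice harvested at 1 week, when treatment started: once daily, 6 days/week, for 4 weeks, alongside diluent-treated controls. Liver and spleen homogenized, diluted and plated on 7H10 agar, with CFU counted after 10 days at 37°C and expressed per gram. Student's t test.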

[4] = test system: Mycobacterium avium complex sp.; experiment: Antimicrobial activity against Mycobacterium avium complex 101 infected C57BL/6 beige mouse liver assessed as bacterial load at 100 mg/kg once daily 6 days a week for 4 weeks; format: functional; summary of the method: as §2
[5] = test system: Mycobacterium avium complex sp.; experiment: Antimicrobial activity against clarithromycin resistant-Mycobacterium avium complex 101 infected C57BL/6 beige mouse spleen assessed as bacterial load at 100 mg/kg once daily 6 days a week for 4 weeks; format: functional
Summary of the method: (§3)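 Female beige mice (~20 g) infected intravenously with ~3 × 107 clarithromycin-resistant MAC 101 (from spleen of clarithromycin-treated MAC 101-infected mouse). Treatment started 1 week post-infection, once daily, 6 days/week, 4 weeks. Baseline mice harvested at 1 week; diluent-treated controls in parallel. Liver and spleen homogenized, diluted, plated on 7H10 agar, CFU counted after 10 days at 37°C. Mean CFU/g ± SEM.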

[6] = test system: Mycobacterium avium complex sp.; experiment: Antimicrobial activity against clarithromycin resistant-Mycobacterium avium complex 101 infected C57BL/6 beige mouse liver assessed as bacterial load at 100 mg/kg once daily 6 days a week for 4 weeks; format: functional; summary of the method: as §3
[7] = test system: Mycobacterium avium complex sp.; experiment: Antimicrobial activity against Mycobacterium avium complex 101 infected C57BL/6 beige mouse spleen assessed as bacterial load at 40 mg/kg once daily 6 days a week for 4 weeks; format: functional; summary of the method: as §2
[8] = test system: Mycobacterium avium complex sp.; experiment: Antimicrobial activity against Mycobacterium avium complex 101 infected C57BL/6 beige mouse liver assessed as bacterial load at 40 mg/kg once daily 6 days a week for 4 weeks; format: functional; summary of the method: as §2
[9] = test system: Mycobacterium avium complex sp.; experiment: Antimicrobial activity against clarithromycin resistant-Mycobacterium avium complex 101 infected C57BL/6 beige mouse liver assessed as bacterial load at 40 mg/kg once daily 6 days a week for 4 weeks; format: functional; summary of the method: as §3
[10] = test system: Mycobacterium avium complex sp.; experiment: Antimicrobial activity against clarithromycin resistant-Mycobacterium avium complex 101 infected C57BL/6 beige mouse spleen assessed as bacterial load at 40 mg/kg once daily 6 days a week for 4 weeks; format: functional; summary of the method: as §3
[11] = Tmax in mouse serum at 15 mg/kg, po; format: ADME, organism-based; set-up: dose 15 mg/kg, route oral
[12] = Half life in mouse serum at 15 mg/kg, po; format: ADME, organism-based; set-up: dose 15 mg/kg, route oral
[13] = Cmax in mouse serum at 15 mg/kg, po; format: ADME, organism-based; set-up: dose 15 mg/kg, route oral
[14] = test system: Mycobacterium avium complex sp.; experiment: Antimicrobial activity against Mycobacterium avium complex 101 infected C57BL/6 beige mouse spleen assessed as bacterial load after 12 weeks; format: functional
[15] = test system: Mycobacterium avium complex sp.; experiment: Antimicrobial activity against Mycobacterium avium complex 101 infected C57BL/6 beige mouse spleen assessed as bacterial load after 8 weeks; format: functional
[16] = test system: Mycobacterium avium complex sp.; experiment: Antibacterial activity against Mycobacterium avium complex 101 in U937 cells at 0.5 ug/ml after 4 days; settings: U-937

| SMILES | MIC50 (Mycobacterium avium [1]) [µg/mL] | MIC90 (Mycobacterium avium [1]) [µg/mL] | MIC (Mycobacterium avium [2]) [µg/mL] | CFU [3] | CFU [4] | CFU [5] | CFU [6] | CFU [7] | CFU [8] | CFU [9] | CFU [10] | Tmax [11] [h] | half-life [12] [h] | Cmax [13] [ng/mL] | CFU [14] | CFU [15] | Activity [16] |
| --- | --- | --- | --- | --- | --- | --- | --- | --- | --- | --- | --- | --- | --- | --- | --- | --- | --- |
| CC[C@H]1OC(=O)[C@H](C)[C@@H](O[C@H]2C[C@@](C)(OC)[C@@H](O)[C@H](C)O2)[C@H](C)[C@@H](O[C@@H]2O[C@H](C)C[C@H](N(C)C)[C@H]2O)[C@](C)(O)C[C@@H](C)CN(C)[C@H](C)[C@@H](O)[C@]1(C)O [AZITHROMYCIN] | 16 (≈ 21.4 µM) | 16 (≈ 21.4 µM) | > 512 | – | – | – | – | – | – | – | – | – | – | – | – | – | – |
| CC[C@H]1OC(=O)[C@H](C)[C@@H](O[C@H]2C[C@@](C)(OC)[C@@H](O)[C@H](C)O2)[C@H](C)[C@@H](O[C@@H]2O[C@H](C)C[C@H](N(C)C)[C@H]2O)[C@](C)(OC)C[C@@H](C)C(=O)[C@H](C)[C@@H](O)[C@]1(C)O [CLARITHROMYCIN] | 2 (≈ 2.67 µM) | 4 (≈ 5.35 µM) | > 64 | 6.6 10^7/g | 2.8 10^7/g | 8 10^8/g | 2.8 10^8/g | – | – | – | – | – | – | – | – | – | – |
| O[C@@H](c1cc(C(F)(F)F)nc2c(C(F)(F)F)cccc12)[C@H]1CCCCN1 [MEFLOQUINE] | – | – | – | – | – | – | – | 4.8 10^7/g | 1.8 10^7/g | 2.9 10^7/g | 4.6 10^7/g | – | – | – | – | – | – |
| CC[C@H]1OC(=O)[C@H](C)C(=O)[C@H](C)[C@@H](O[C@@H]2O[C@H](C)C[C@H](N(C)C)[C@H]2O)[C@@]2(C)C[C@@H](C)/C(=N\C(C)=O)[C@H](C)[C@@H](OC/C(=N\OCc3ccc(-n4cccn4)nc3)CO2)[C@]1(C)O [MODITHROMYCIN] | 4 (≈ 4.76 µM) | 8 (≈ 9.51 µM) | 32 (≈ 38 µM) | 1.2 10^7/g | 7.1 10^6/g | 5.7 10^8/g | 1.7 10^8/g | – | – | 2.5 10^8/g | 2.7 10^8/g | 1.5 | 3.3 | 2500 | 2.5 10^5/g | 2.3 10^5/g | Active |
| CC[C@H]1OC(=O)[C@H](C)C(=O)[C@H](C)[C@@H](O[C@@H]2O[C@H](C)C[C@H](N(C)C)[C@H]2O)[C@](C)(OC)C[C@@H](C)C(=O)[C@H](C)[C@H]2N(CCCCn3cnc(-c4cccnc4)c3)C(=O)O[C@]12C [TELITHROMYCIN] | 32 (≈ 39.4 µM) | > 64 | – | – | – | – | – | – | – | – | – | 1 | 1.5 | 5500 | – | – | – |
